≈ marks a conversion by molar mass, not a printed value. Values belong to the compound of their own block, whether it stands above or below them. Calls of active or inactive are those of the source. No cut-off for these calls is given here.
Assays:
Orexin receptor type 2 [1] = biological target: T1, Orexin receptor type 2 (Homo sapiens, UniProt O43614); assay: Binding affinity to human OX2 receptor in cell membrane by in vitro radioligand binding assay; type: cell membranes
T1 sequence (O43614 whole entry): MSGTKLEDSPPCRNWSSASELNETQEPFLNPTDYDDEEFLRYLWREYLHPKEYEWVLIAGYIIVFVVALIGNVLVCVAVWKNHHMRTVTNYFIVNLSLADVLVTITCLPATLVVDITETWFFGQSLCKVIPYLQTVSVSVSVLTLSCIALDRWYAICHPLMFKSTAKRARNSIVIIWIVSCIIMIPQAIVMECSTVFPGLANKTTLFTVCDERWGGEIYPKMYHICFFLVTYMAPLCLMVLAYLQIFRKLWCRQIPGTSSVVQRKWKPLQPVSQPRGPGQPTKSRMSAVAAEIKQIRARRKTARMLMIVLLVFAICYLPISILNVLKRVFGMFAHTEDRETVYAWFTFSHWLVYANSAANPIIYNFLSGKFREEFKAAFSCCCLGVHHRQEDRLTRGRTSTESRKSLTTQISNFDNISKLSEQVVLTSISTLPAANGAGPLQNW
Procedure, shortened: (§1)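 Radioligand binding to membranes from human cells overexpressing OX1R or OX2R; affinity expressed as Ki.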

[2] = biological target: T2, Orexin/Hypocretin receptor type 1 (Homo sapiens, UniProt O43613); assay: Binding affinity to human OX1 receptor in cell membrane by in vitro radioligand binding assay; type: cell membranes; procedure, shortened: as §1
T2 sequence (O43613 whole entry): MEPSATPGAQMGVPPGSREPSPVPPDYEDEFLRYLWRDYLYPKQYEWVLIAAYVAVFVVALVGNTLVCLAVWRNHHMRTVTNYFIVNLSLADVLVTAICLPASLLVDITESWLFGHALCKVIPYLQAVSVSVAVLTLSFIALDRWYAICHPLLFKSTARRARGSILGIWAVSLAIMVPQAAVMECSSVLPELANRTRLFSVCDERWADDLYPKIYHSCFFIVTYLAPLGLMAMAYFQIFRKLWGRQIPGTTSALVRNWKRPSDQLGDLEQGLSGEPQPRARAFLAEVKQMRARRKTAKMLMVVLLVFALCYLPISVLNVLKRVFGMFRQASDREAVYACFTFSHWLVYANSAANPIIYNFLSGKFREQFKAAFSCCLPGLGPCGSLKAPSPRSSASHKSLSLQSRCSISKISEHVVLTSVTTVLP

Orexin receptor type 2 [3] = biological target: T1, Orexin receptor type 2; assay: Antagonist activity at human OX2 receptor assessed as Ca2+ flux by FLIPR assay; type: functional
[4] = biological target: T2, Orexin/Hypocretin receptor type 1; assay: Antagonist activity at human OX1 receptor assessed as Ca2+ flux by FLIPR assay; type: functional
Cytochrome P450 3A4 [5] = biological target: T3, Cytochrome P450 3A4 (Homo sapiens, UniProt P08684); assay: Inhibition of CYP3A4 (unknown origin); type: ADME
[6] = Lipophilicity, log D of the compound at pH 7 by HPLC analysis; type: physicochemical; conditions: buffer
Procedure, shortened: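 High-throughput HPLC logD at pH 7 using a reversed-phase C18 column, with phosphate-buffered saline pH 7 and acetonitrile as mobile phases. The system is calibrated with standards of published shake-flask logD, and logD is read from a linear regression of retention time against logD.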

[7] = Solubility of the compound at pH 7 by HPLC analysis; type: physicochemical; conditions: buffer
[8] = Plasma protein binding in human; type: ADME, cell-free; conditions: read-out: PPB (converted)
[9] = Plasma protein binding in dog; type: ADME, cell-free, Canis lupus familiaris; conditions: read-out: PPB (converted)
[10] = Clearance in iv dosed dog; type: ADME, organism-based, Canis lupus familiaris; conditions: in vivo
[11] = Half life in iv dosed dog; type: ADME, organism-based, Canis lupus familiaris; conditions: in vivo
[12] = biological target: Voltage-gated inwardly rectifying potassium channel KCNH2 (Homo sapiens, UniProt Q12809); assay: Inhibition of human ERG
Cytochrome P450 2C9 = Cytochrome P450 2C9 (Homo sapiens, UniProt P11712); assay: Inhibition of CYP2C9 (unknown origin); type: ADME
Cytochrome P450 2D6 = Cytochrome P450 2D6 (Homo sapiens, UniProt P10635); assay: Inhibition of CYP2D6 (unknown origin); type: ADME
Mus musculus [13] = assay: Sleep promoting activity in wild type mouse sleep EEG model assessed as reduction of active wake at 100 mg/kg, po administered during dark or active phase 4 hrs prior to lights on measured for 2 hrs following drug administration; type: functional, organism-based; design: dose 100 mg/kg
Procedure, shortened: (§2)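 Mice carried surgically implanted radiotelemetry transmitters recording EEG and EMG to score vigilance state; wildtype n = 5, OX2R knockout n = 6. Oral 100 mg/kg or vehicle (20% Vit. E TPGS) in a balanced cross-over, dosed in the dark (active) phase 4 h before lights on. Mean time per state was taken in 30 min intervals and compared by a linear mixed-effects repeated-measures t-test.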

Mus musculus [14] = assay: Sleep promoting activity in wild type mouse sleep EEG model assessed as increase in delta sleep at 100 mg/kg, po administered during dark or active phase 4 hrs prior to lights on measured for 2 hrs following drug administration; type: functional, organism-based; design: dose 100 mg/kg; procedure, shortened: as §2
Mus musculus [15] = assay: Sleep promoting activity in wild type mouse sleep EEG model assessed as increase in REM sleep at 100 mg/kg, po administered during dark or active phase 4 hrs prior to lights on measured for 2 hrs following drug administration; type: functional, organism-based; design: dose 100 mg/kg; procedure, shortened: as §2
Mus musculus [16] = assay: Sleep promoting activity in wild type mouse sleep EEG model assessed as reduction of active wake at 100 mg/kg, po administered during dark or active phase 4 hrs prior to lights on measured during first 30 mins after drug administration; type: functional, organism-based; design: dose 100 mg/kg; procedure, shortened: as §2
Mus musculus [17] = assay: Sleep promoting activity in wild type mouse sleep EEG model assessed as increase in delta sleep at 100 mg/kg, po administered during dark or active phase 4 hrs prior to lights on measured during first 30 mins after drug administration; type: functional, organism-based; design: dose 100 mg/kg; procedure, shortened: as §2
Mus musculus [18] = assay: Sleep promoting activity in wild type mouse sleep EEG model assessed as increase in REM sleep at 100 mg/kg, po administered during dark or active phase 4 hrs prior to lights on measured during first 30 mins after drug administration; type: functional, organism-based; design: dose 100 mg/kg; procedure, shortened: as §2
Mus musculus [19] = assay: Sleep promoting activity in wild type mouse sleep EEG model assessed as duration of sleep at 100 mg/kg, po administered during dark or active phase 4 hrs prior to lights on; type: functional; procedure, shortened: as §2
Mus musculus [20] = assay: Sleep promoting activity in OX2 receptor knockout mouse at 100 mg/kg, po administered during dark or active phase 4 hrs prior to lights on; type: functional, organism-based; design: dose 100 mg/kg; procedure, shortened: as §2
[21] = Plasma concentration in mouse at 100 mg/kg, po; type: ADME, organism-based; design: dose 100 mg/kg, route oral
CYP3A4 = CYP3A4 (Homo sapiens, UniProt P08684); assay: Time-dependent inhibition of CYP3A4 (unknown origin) assessed as IC50 shift ratio; type: ADME; conditions: read-out: Ratio IC50
Cytochrome P450 3A4 [22] = biological target: T3, Cytochrome P450 3A4; assay: Time-dependent inhibition of CYP3A4 (unknown origin); type: ADME; conditions: TDE = time-dependent effect

T3 sequence (P08684 whole entry): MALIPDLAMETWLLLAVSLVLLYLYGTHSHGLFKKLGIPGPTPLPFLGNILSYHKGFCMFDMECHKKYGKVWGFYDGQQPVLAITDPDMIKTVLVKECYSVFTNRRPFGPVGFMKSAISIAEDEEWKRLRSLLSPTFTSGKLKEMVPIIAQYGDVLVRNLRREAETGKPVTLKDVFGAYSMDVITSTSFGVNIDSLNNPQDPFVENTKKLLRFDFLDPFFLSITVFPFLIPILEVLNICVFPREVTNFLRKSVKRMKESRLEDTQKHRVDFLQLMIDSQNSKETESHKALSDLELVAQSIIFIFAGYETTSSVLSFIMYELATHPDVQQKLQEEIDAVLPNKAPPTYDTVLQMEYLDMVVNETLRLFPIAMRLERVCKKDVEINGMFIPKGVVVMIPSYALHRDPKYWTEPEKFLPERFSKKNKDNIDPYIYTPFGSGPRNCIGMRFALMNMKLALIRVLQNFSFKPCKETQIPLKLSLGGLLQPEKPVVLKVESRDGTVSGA
Sequence of Voltage-gated inwardly rectifying potassium channel KCNH2 (Q12809 whole entry): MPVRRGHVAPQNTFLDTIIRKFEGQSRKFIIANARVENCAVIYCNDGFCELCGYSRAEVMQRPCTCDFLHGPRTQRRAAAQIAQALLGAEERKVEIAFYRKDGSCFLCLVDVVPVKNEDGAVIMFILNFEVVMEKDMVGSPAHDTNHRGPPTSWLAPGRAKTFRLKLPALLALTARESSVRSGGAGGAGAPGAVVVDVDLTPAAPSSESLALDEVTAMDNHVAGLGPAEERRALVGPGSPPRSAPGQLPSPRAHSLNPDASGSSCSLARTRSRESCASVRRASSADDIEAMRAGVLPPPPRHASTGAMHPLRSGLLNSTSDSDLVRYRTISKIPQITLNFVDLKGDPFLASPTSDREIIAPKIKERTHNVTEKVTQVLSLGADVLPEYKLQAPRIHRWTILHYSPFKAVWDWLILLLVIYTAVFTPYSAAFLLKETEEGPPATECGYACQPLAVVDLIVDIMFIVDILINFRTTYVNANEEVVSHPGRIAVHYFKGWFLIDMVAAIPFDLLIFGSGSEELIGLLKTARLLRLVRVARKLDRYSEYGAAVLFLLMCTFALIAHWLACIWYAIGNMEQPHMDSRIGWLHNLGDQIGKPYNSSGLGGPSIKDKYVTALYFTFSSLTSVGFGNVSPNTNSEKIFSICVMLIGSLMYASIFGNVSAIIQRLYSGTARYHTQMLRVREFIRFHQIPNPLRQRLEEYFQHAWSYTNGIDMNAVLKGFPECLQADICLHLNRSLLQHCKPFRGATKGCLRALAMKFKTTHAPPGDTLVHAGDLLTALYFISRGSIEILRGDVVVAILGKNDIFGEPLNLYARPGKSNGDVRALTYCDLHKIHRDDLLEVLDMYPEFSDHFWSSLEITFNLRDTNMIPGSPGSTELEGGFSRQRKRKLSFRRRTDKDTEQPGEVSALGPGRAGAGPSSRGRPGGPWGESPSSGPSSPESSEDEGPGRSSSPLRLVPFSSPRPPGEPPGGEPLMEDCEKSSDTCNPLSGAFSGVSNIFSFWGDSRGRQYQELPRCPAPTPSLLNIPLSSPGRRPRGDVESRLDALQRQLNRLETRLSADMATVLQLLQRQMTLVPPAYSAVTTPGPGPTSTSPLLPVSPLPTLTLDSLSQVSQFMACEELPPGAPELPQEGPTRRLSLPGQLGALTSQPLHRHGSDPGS
Sequence of Cytochrome P450 2C9 (P11712 whole entry): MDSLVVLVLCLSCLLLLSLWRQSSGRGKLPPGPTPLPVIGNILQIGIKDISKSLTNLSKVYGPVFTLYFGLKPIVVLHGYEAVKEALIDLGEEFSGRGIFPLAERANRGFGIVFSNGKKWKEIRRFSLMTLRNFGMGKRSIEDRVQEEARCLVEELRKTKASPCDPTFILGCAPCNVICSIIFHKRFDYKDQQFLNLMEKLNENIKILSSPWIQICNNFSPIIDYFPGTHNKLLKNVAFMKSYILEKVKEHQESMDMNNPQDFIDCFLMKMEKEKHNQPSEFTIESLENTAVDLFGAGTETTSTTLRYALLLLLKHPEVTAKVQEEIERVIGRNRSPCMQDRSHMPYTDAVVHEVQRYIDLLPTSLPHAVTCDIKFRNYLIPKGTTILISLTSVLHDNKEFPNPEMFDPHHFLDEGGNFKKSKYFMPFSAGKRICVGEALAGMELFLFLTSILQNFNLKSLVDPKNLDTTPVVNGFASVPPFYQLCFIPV
Sequence of Cytochrome P450 2D6 (P10635 whole entry): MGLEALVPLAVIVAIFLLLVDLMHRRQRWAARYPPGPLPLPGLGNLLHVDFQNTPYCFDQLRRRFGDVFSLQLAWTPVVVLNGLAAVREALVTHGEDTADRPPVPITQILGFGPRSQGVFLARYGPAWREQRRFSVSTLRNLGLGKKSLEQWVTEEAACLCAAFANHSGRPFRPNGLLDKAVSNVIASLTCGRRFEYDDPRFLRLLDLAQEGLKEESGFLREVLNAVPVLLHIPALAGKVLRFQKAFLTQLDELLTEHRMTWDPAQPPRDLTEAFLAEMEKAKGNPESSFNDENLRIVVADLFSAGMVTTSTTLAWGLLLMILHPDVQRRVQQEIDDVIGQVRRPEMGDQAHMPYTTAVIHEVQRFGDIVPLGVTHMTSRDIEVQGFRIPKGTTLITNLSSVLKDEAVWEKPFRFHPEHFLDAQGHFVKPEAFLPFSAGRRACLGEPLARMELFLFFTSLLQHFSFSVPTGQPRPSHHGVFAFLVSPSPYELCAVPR
Sequence of CYP3A4 (P08684 whole entry): as the sequence (P08684 whole entry) above

Ki (Orexin receptor type 2 [1]): 24 nM | Ki [2]: 24 nM
Compound: Cc1ccc(-n2nccn2)c(C(=O)N2C[C@H](C#Cc3cccnc3O)CC[C@H]2C)c1

Ki (Orexin receptor type 2 [1]): 130 nM | Ki [2]: 211 nM
Compound: Cc1ccc(-n2nccn2)c(C(=O)N2C[C@H](C#Cc3ccc(CO)cn3)CC[C@H]2C)c1

Ki (Orexin receptor type 2 [1]): 3 nM | Ki [2]: 17 nM | IC50 (Orexin receptor type 2 [3]): 34 nM | IC50 [4]: 140 nM
Compound: Cc1ccc(-n2nccn2)c(C(=O)N2C[C@H](/C=C/c3ccc(F)cn3)CC[C@H]2C)c1

Ki (Orexin receptor type 2 [1]): 7 nM | Ki [2]: 26 nM
Compound: Cc1ccc(-n2nccn2)c(C(=O)N2C[C@H](C#Cc3ccncc3)CC[C@H]2C)c1

Ki (Orexin receptor type 2 [1]): 26 nM | Ki [2]: 470 nM | IC50 (Orexin receptor type 2 [3]): 145 nM | IC50 [4]: 861 nM
Compound: Cc1ccc(-n2nccn2)c(C(=O)N2C[C@H](CCc3ccc(F)cn3)CC[C@H]2C)c1

Ki (Orexin receptor type 2 [1]): 28 nM | Ki [2]: 135 nM | IC50 (Orexin receptor type 2 [3]): 417 nM | IC50 [4]: 706 nM
Compound: Cc1ccc(-n2nccn2)c(C(=O)N2C[C@H](/C=C\c3ccc(F)cn3)CC[C@H]2C)c1

Ki (Orexin receptor type 2 [1]): 32 nM | Ki [2]: 108 nM
Compound: Cc1ccc(-n2nccn2)c(C(=O)N2C[C@H](C#Cc3cncc(CO)c3)CC[C@H]2C)c1

Ki (Orexin receptor type 2 [1]): 150 nM | Ki [2]: 339 nM
Compound: Cc1ccc(-n2nccn2)c(C(=O)N2C[C@H](C#Cc3ccc(CO)nc3)CC[C@H]2C)c1

Ki (Orexin receptor type 2 [1]): 7.5 nM | Ki [2]: 866 nM | IC50 (Orexin receptor type 2 [3]): 52 nM | IC50 [4]: 3880 nM
Compound: Cc1ccc(-n2nccn2)c(C(=O)N2C[C@H](C#Cc3cnccc3O)CC[C@H]2C)c1

Ki (Orexin receptor type 2 [1]): 41 nM | Ki [2]: 107 nM | IC50 (Orexin receptor type 2 [3]): 28 nM | IC50 [4]: 83 nM
Compound: Cc1ccc(-n2nccn2)c(C(=O)N2C[C@H](C#Cc3cccnc3)CC[C@H]2C)c1

Ki (Orexin receptor type 2 [1]): 11 nM | Ki [2]: 27 nM | IC50 (Orexin receptor type 2 [3]): 42 nM | IC50 [4]: 100 nM
Compound: Cc1ccc(-n2nccn2)c(C(=O)N2C[C@H](C#Cc3ccccn3)CC[C@H]2C)c1

Ki (Orexin receptor type 2 [1]): 1.1 nM | Ki [2]: 1.1 nM | IC50 (Orexin receptor type 2 [3]): 24 nM | IC50 [4]: 31 nM | IC50 (Cytochrome P450 3A4 [5]): > 50000 nM | logD [6]: 3.7 | solubility [7]: 124 µM (≈ 50 µg/mL) | fraction unbound [8]: 0.009 | fraction unbound [9]: 0.039 | clearance [10]: 1.6 mL/min/kg | half-life [11]: 2 h | INH (Cytochrome P450 2C9): 32 µM | INH (Cytochrome P450 2D6): > 50 µM | AUC [21]: 60 µM·h | inhibition (INH) (Cytochrome P450 3A4 [22]): tde
Compound: Cc1ccc(-n2nccn2)c(C(=O)N2C[C@H](C#Cc3ccc(F)cn3)CC[C@H]2C)c1
INH [12]: 23 µM | Activity (Mus musculus [13]): Active | Activity (Mus musculus [14]): Active | Activity (Mus musculus [15]): Active | Activity (Mus musculus [16]): Active | Activity (Mus musculus [17]): Active | Activity (Mus musculus [18]): Active | Time (Mus musculus [19]): 2 h | Activity (Mus musculus [20]): inactive | IC50 shift (CYP3A4): > 6.4

Ki (Orexin receptor type 2 [1]): 42 nM | Ki [2]: 76 nM
Compound: Cc1ccc(-n2nccn2)c(C(=O)N2C[C@H](C#Cc3cc(CO)ccn3)CC[C@H]2C)c1

Ki (Orexin receptor type 2 [1]): 25 nM | Ki [2]: 75 nM | IC50 (Orexin receptor type 2 [3]): 100 nM | IC50 [4]: 298 nM
Compound: Cc1ccc(-n2nccn2)c(C(=O)N2C[C@H](C#Cc3ccnc(CO)c3)CC[C@H]2C)c1

Ki (Orexin receptor type 2 [1]): 0.2 nM | Ki [2]: 1 nM | IC50 (Orexin receptor type 2 [3]): 15 nM | IC50 [4]: 16 nM
Compound: Cc1ccc(-n2nccn2)c(C(=O)N2C[C@H](COc3ccc(F)cn3)CC[C@H]2C)c1

Ki (Orexin receptor type 2 [1]): 0.53 nM | Ki [2]: 0.56 nM | IC50 (Orexin receptor type 2 [3]): 6.3 nM | IC50 [4]: 6.3 nM | IC50 (Cytochrome P450 3A4 [5]): 4000 nM
Compound: Cc1ccc(-n2nccn2)c(C(=O)N2C[C@H](C#Cc3cccc(CO)c3)CC[C@H]2C)c1

Ki (Orexin receptor type 2 [1]): 5.6 nM | Ki [2]: 18 nM | IC50 (Orexin receptor type 2 [3]): 26 nM | IC50 [4]: 59 nM | logD [6]: 2.1
Compound: Cc1ccc(-n2nccn2)c(C(=O)N2C[C@H](C#Cc3cccc(CO)n3)CC[C@H]2C)c1

From ChEMBL document CHEMBL3232758, “Synthesis and evaluation of carbon-linked analogs of dual orexin receptor antagonist filorexant” (Bioorg Med Chem Lett, 2014)
